The format of data set [1] is in vivo, human. The essentials:
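Healthy volunteers in a randomized crossover each received a single 0.2 U/kg s.c. dose per period. Plasma was sampled predose and from 5 to 720 min postdose. Insulin aspart, with 15N-labelled internal standard, was captured on anti-insulin antibody magnetic beads and measured by UPLC-MS/MS (range 100-8000 pg/mL). AUC ratios and CIs came from Fieller's theorem. Time endpoints were summarised descriptively by treatment.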

Data set [2] relates to healthy subjects. Description: Safety: treatment-emergent adverse events. As to conditions: single s.c. dose 0.2 U/kg; for Headache, number of subjects / Headache, percentage of subjects / Injection site erythema, number of subjects / Injection site erythema, percentage of subjects / Nasopharyngitis, number of subjects / Nasopharyngitis, percentage of subjects / Hypoglycaemia, events (one subject each): TEAE. It counts as in vivo, human. The essentials: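 In a randomized three-period crossover with washouts, each subject received a single 0.2 U/kg s.c. dose per period. Treatment-emergent adverse events were recorded per treatment and graded mild, moderate or severe. They were summarised descriptively by visit/treatment as subject counts, percentages and event numbers.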

Data set [3] concerns healthy subjects. The experiment in a line: Pharmacodynamics: automated euglycaemic glucose clamp. It is filed as in vivo, human. The note with it: Ref‐InsAsp‐US vs. Ref‐InsAsp‐EU (N = 65); two-sided 90% CI; Fieller's theorem. The essentials: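 Healthy adults aged 18-65 with BMI 18.5-29.0 kg/m2 and fasting glucose ≤5.5 mmol/L. Randomized crossover: single 0.2 U/kg s.c. dose per period, 12- to 16-day washout. Before dosing, variable i.v. human insulin brought blood glucose to the 81 mg/dL target. Glucose infusion was then adjusted automatically over a 12 h clamp, GIR logged every minute. Partial-AUC ratios with CIs came from Fieller's theorem.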

Setting [4] is: healthy subjects, single s.c. dose 0.2 U/kg, plasma, arithmetic mean (SD).
Where [5] appears, read: Ref‐InsAsp‐US vs. Ref‐InsAsp‐EU (N = 66), two-sided 90% CI, Fieller's theorem.

Marks after values point to notes of the source that are not given here.

Consider Insulin aspart [Ref‐InsAsp‐EU], for which, in data set [1] (setting [4]), the “t50%‐early (time to half‐maximum before Cmax)” value is reported as 0.45 (0.12) h, the “t50%‐late (time to half‐maximum after Cmax)” value is reported as 3.1 (0.84) h, the “tmax (time to maximum observed insulin aspart concentration)” value is 1.10 (0.53) h and the “λz (terminal elimination rate constant)” value is recorded as 0.86 (0.28) /h. Also, in data set [2], the “Headache, number of subjects” value was “eight”; the “Headache, percentage of subjects” value is recorded as 11.9%; the “Injection site erythema, number of subjects” value is listed as “one”; the “Injection site erythema, percentage of subjects” value came out at 1.5%. Besides, in data set [2], the “Nasopharyngitis, number of subjects” value was “two”; the “Nasopharyngitis, percentage of subjects” value came to 3.0%; the “Number of TEAE events” value turned out to be 13 events; the “Subjects with at least one TEAE, percentage” value is 19.4%. Moreover, the “Subjects with at least one treatment‐emergent adverse event (TEAE), number” value in data set [2] stood at 13 subjects.

On to Insulin aspart [Ref‐InsAsp‐US], for which, in data set [1] (setting [5]), the “AUC0‐6h LS‐mean ratio” value was 99.71 (97.90; 101.52) % and the “AUC6‐12h LS‐mean ratio” value is recorded as 107.18 (83.81; 137.45) %. In addition, in data set [1] (setting [4]), the “t50%‐late (time to half‐maximum after Cmax)” value was 3.13 (0.86) h, the “tmax (time to maximum observed insulin aspart concentration)” value is on record as 1.11 (0.45) h and the “λz (terminal elimination rate constant)” value is on record as 0.82 (0.27) /h. Moreover, in data set [3], the “AUCGIR,0‐4h LS‐mean ratio” value is reported as 94.11 (90.37; 97.99) ^b %, the “AUCGIR,0‐6h LS‐mean ratio” value is 94.81 (91.46; 98.27) ^b % and the “AUCGIR,6h‐last LS‐mean ratio” value is given as 101.05 (95.75; 106.64) ^b %. In data set [2], the “Headache, number of subjects” value is reported as “five”; the “Headache, percentage of subjects” value is given as 7.2%; the “Hypoglycaemia, events (one subject each)” value is “one”; the “Injection site erythema, number of subjects” value is given as “one”. Further, in data set [2], the “Injection site erythema, percentage of subjects” value was 1.4%; the “Nasopharyngitis, number of subjects” value is “none”; the “Number of TEAE events” value was determined as 12 events; the “Subjects with at least one TEAE, percentage” value was 15.9%. In data set [2], the “Subjects with at least one treatment‐emergent adverse event (TEAE), number” value was determined as 11 subjects.

In the case of “MYL‐1601D: rapid‐acting human insulin analogue, biosimilar insulin aspart 100 U/mL, produced by recombinant DNA technology utilizing Pichia pastoris (Mylan)”, in data set [2], the “Headache, number of subjects” value is on record as “four”; the “Headache, percentage of subjects” value came out at 5.7%; the “Hypoglycaemia, events (one subject each)” value was “one”; the “Injection site erythema, number of subjects” value is “two”. In data set [2], the “Injection site erythema, percentage of subjects” value stood at 2.9%; the “Nasopharyngitis, number of subjects” value is on record as “three”; the “Nasopharyngitis, percentage of subjects” value was 4.3%; the “Number of TEAE events” value was 18 events. Also, in data set [2], the “Subjects with at least one TEAE, percentage” value is recorded as 15.7%.

Source of the values: PMC9292719 (Diabetes, Obesity & Metabolism, 2021).
